This is a sample that favours compounds with a hit; in the whole collection about 2.2% have one here.
Wee1 degr inh: inhibitors of human Wee1 degradation | P30291 | HeLa Luc-Wee1K328M stability, luciferase luminescence; 100% = proteasome inhibitor MG132 effect | reporter increase, % at 5 µM | actives 1.2% (n = 220,000);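 active = activation above the mean of all tested compounds plus 3 SD, set per screening run, cut at about 8.8% in these data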;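 note: cells exposed to compound for 20 h before luminescence read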
FXIIa inh: inhibitors of human coagulation factor XIIa. P00748. purified FXIIa, Boc-QGR-AMC fluorogenic substrate, 2 h. inhibition, % at 5 µM. actives 0.3% (n = 220,000). AID 800; in the data active = inhibition above about 40%
hK5 inh: inhibitors of human kallikrein 5; AID 873; recombinant hK5, fluorogenic AMC substrate cleavage; inhibition, % at 5 µM; actives 0.59% (n = 210,000); Q9Y337;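 active = inhibition of 40% or more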
FXIa inh: factor XIa (human) inhibition; P03951; purified FXIa, Boc-Glu-Ala-Arg-AMC fluorogenic substrate; inhibition, % at 5 µM; actives 0.14% (n = 220,000);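 active = inhibition of at least 40%; inactive = inhibition below 40%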;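 note: fluorescence of freed AMC excited at 355 nm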
Target sequence (P03951 19-387 limits assumed): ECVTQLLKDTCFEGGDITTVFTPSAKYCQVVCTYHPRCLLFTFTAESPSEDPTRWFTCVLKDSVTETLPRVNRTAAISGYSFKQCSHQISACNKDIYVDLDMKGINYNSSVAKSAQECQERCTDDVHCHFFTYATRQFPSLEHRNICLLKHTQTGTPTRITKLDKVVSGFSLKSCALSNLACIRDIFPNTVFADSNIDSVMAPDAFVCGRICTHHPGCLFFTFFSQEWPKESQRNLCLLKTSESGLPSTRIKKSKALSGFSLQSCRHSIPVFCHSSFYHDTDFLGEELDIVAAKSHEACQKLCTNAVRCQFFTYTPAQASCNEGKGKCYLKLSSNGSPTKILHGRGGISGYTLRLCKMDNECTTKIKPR
Target sequence (P03951 388-625 limits assumed): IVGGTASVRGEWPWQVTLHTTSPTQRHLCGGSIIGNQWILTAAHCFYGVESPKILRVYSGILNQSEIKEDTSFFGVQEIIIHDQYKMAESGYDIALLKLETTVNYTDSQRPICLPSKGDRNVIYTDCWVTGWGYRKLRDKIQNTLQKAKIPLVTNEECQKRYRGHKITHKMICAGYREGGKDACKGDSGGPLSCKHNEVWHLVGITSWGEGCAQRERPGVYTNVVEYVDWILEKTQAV
Thrombin inh: blocks human thrombin protease activity | AID 1046 | alpha-thrombin, Boc-VPR-AMC fluorogenic substrate cleavage | actives 0.26% (n = 220,000) | inhibition, % at 5 µM;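 active = inhibition at or above 40%; inactive = inhibition below 40%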
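Material: human alpha-thrombin enzyme / Medium: pH 7.5 Tris (50 mM) with NaCl 150 mM, Tween 20 0.05% / Compound: single-point dosing at 5 µM, 0.2% DMSO / Incubation: enzyme reaction carried out at room temperature / Detection: AMC fluorescence, 355/460 nm / Read-out basis: percent inhibition scaled between no-compound controls and no-enzyme blanks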
Wee1 degr conf: human Wee1 degradation inhibition, confirmation | AID 1410 | activation, % at 5 µM | shares compounds with Wee1 degr inh | HeLa Luc-Wee1K328M degradation, luminescence; vehicle 0%, proteasome-blocked wells 100% | actives 4% (n = 1,100); in the data active = activation above about 8.9%
Each line names hits and unclear results; the compound was inactive in the other large screens (follow-up assays come after a bar, where shown).

O=C(c1cccc(C(F)(F)F)c1)C1CCCN(Cc2ccc(OCCO)cc2)C1 (stereo not given)	Wee1 degr inh 13 | Wee1 degr conf inactive
COC(=O)c1cc(OC)c(OC)cc1NC(=S)N1CCN(C/C=C/c2ccccc2)CC1	none
Cc1cccc(C)c1-n1c(SCC(=O)Nc2ccc(C(=O)O)cc2)nnc1-c1cccc(S(=O)(=O)N(C)C)c1	Wee1 degr inh 12 | Wee1 degr conf inactive
S=C(NCc1ccccc1)NNc1nc2ccccc2[nH]1	none
COc1ccccc1CNCC(=O)Nc1ccc(C(F)(F)F)cc1	Wee1 degr inh 12 | Wee1 degr conf inactive
CCN(CCC(=O)Nc1cc([N+](=O)[O-])ccc1OC)Cc1ccccc1	Wee1 degr inh 13 | Wee1 degr conf inactive
O=C(CN(Cc1ccccc1)C(=O)CCC(=O)Nc1ccccn1)NCc1ccco1	Wee1 degr inh 12 | Wee1 degr conf inactive
O=C(c1ccc(Cl)cc1)c1oc2ccccc2c1CS(=O)(=O)c1ccccc1	none
Brc1ccccc1/C=N/Nc1ccc2ccccc2n1	none
COCC(C)n1c(C)cc(C(=O)COC(=O)/C=C/c2cccc(F)c2)c1C (stereo not given)	none
Cc1ccc(C(=O)CSc2nc3ccccc3c(=O)[nH]2)cc1	Wee1 degr inh 21 | Wee1 degr conf inactive
O=C(/C=C/Nc1ccc(F)c(F)c1)c1ccc(Br)cc1	none
Cn1c(C(C)(O)C(O)c2ccccc2)nc2ccccc21 (stereo not given)	none
Cc1cccc(-c2nc(CSc3nc4c(c(=O)[nH]3)CCC4)c(C)o2)c1	Wee1 degr inh 11 | Wee1 degr conf inactive
O=C(CSc1nnnn1C1CCCC1)NCc1cccs1	none
CC1(C)CC(Cc2nc(=S)[nH][nH]2)C(=O)O1 (stereo not given)	none
COc1ccc(Cn2nnnc2C(c2ccccc2Cl)N2CCC(C(N)=O)CC2)cc1 (stereo not given)	none
Cc1ccc2nc3c(cc(C(=O)NCCCn4ccnc4)n3C)c(=O)n2c1	Wee1 degr inh 23 | Wee1 degr conf inactive
COc1cccc(NC(=O)CN(C)CC(=O)Nc2ccc(Br)cc2)c1	none
CCCCNS(=O)(=O)c1ccc2nc(-c3cccnc3)cc(C(=O)NC(C)C)c2c1	Wee1 degr inh 19 | Wee1 degr conf inactive
CCCCOc1ccc(-c2[nH]ncc2C=O)cc1	Wee1 degr inh 15 | Wee1 degr conf inactive
COC(=O)CON1C(=O)c2ccccc2C1=O	none
Cc1ccc(OCCSc2nc(N)cc(N)n2)cc1	Wee1 degr inh 11 | Wee1 degr conf inactive
O=C(c1ccc(NC(=O)C2(c3ccccc3)CCCC2)cc1)N1CCOCC1	Wee1 degr inh 27 | Wee1 degr conf inactive
CCCCn1nc(CC(=O)O)c2ccccc2c1=O	none
O=[N+]([O-])c1ccc(S(=O)(=O)N2CCN=C2SCc2cccnc2)cc1	Wee1 degr inh 12 | Wee1 degr conf inactive
C[C@H](O)[C@@H](C(=O)N1CCN(C(=O)OC(C)(C)C)CC1)n1cc(CCCCNC(=O)OC(C)(C)C)nn1	Wee1 degr inh 22 | Wee1 degr conf inactive
Cc1noc(C)c1Cn1nc(C(=O)O)c2ccccc2c1=O	Wee1 degr inh 12 | Wee1 degr conf inactive
Cc1ccnc(NC(=O)c2cc3ccccc3oc2=O)c1	Wee1 degr inh 13 | Wee1 degr conf inactive
COc1cc(C)c(C)cc1S(=O)(=O)N1CCN(Cc2ccccc2)CC1	Wee1 degr inh 14 | Wee1 degr conf inactive
CCOC(=O)N1CCN(Cc2c(NC(=O)c3ccco3)sc(C)c2C)CC1	none
CCN(CC)S(=O)(=O)c1ccc(C(=O)NCCc2ccccn2)cc1	Wee1 degr inh 12 | Wee1 degr conf 9.3
NC(N)=Nc1nc(-c2ccccc2)c2cc(F)ccc2n1	none
CCc1nnc(NC(=O)CN2CCN(c3ccccc3F)CC2)s1	none
C=CCc1cccc2cc(C(=O)NC3CCCCC3)c(=O)oc12	Wee1 degr inh 17 | Wee1 degr conf inactive
C=CCn1c(SCC(=O)Nc2c(C)cccc2C)nnc1-c1ccncc1	none
O=C(CN1CCN(Cc2ccccc2F)C1=O)NC1CCCC1	none
Cc1cc2c(cc1C)C(c1ccccc1Br)CC(=O)N2 (stereo not given)	Wee1 degr inh 15 | Wee1 degr conf inactive
C=CCn1c(=O)c(C(=O)Nc2ccccc2S(N)(=O)=O)c(O)c2ccccc21	none
CCC(CC)C(=O)Nc1cc(Cl)ccc1C	none (no result: FXIIa inh)
CNCC(O)COc1cccc(OC)c1 (stereo not given)	Wee1 degr inh 11 | Wee1 degr conf inactive
O=C(CN1CCCCCC1)N/N=C/c1ccc(Cl)c(Cl)c1	none
CCn1cc(CNC(=O)c2cc(COc3ccc(F)cc3Cl)on2)cn1	none
CCCC(=O)Nc1ccc2c(c1)nc(CN1CCCCC1)n2C	Wee1 degr inh 16 | Wee1 degr conf inactive
Cc1ccc(NC(=O)CN(C)Cc2nc3ccccc3c(=O)[nH]2)c(Br)c1	Wee1 degr inh 11 | Wee1 degr conf inactive
Cc1ccc(Oc2ccc(OCC(=O)NC(CC(C)C)C(=O)O)cc2)cc1 (stereo not given)	Wee1 degr inh 14 | Wee1 degr conf inactive
CCCOc1ccc(N2C(=O)CC(N(CCOC34CC5CC(CC(C5)C3)C4)C(C)=O)C2=O)cc1 (stereo not given)	none (no result: hK5 inh)
N/C(=N\OC(=O)c1ccc(=O)n(Cc2ccc(Cl)cc2)c1)c1ccccn1	Wee1 degr inh 11 | Wee1 degr conf inactive
Cc1ccc(Nc2c(-c3ccco3)nc3nc(C)cc(C)n23)cc1	Wee1 degr inh 31 | Wee1 degr conf inactive
O=C(O)C1(S(=O)(=O)CCC(F)=C(F)F)CC1	none
Cc1ccc2nc3c(cc(C(=O)NCC4CCCO4)n3C)c(=O)n2c1 (stereo not given)	none
C=CCc1cccc2cc(C(=O)NCCOC)c(=O)oc12	none
CNC(=O)c1[nH]cnc1C(=O)Nc1ccc(OC)cc1	none
CCS(=O)(=O)c1ccc(C(=O)NC2CC2)c(Cl)c1Cl	Wee1 degr inh 11 | Wee1 degr conf inactive
CCN1C(=O)c2cccc3c(NC(=O)c4ccc(S(=O)(=O)N(C)C)cc4)ccc1c23	Wee1 degr inh 11 | Wee1 degr conf inactive
COc1cc2c(cc1OC)CN(CC(=O)Nc1ccc(Cl)c(S(=O)(=O)N(C)C)c1)CC2	none
CC1=CC(c2ccccc2)n2nnnc2N1 (stereo not given)	Wee1 degr inh 12 | Wee1 degr conf inactive
CC12CCC(=O)N1C(C(=O)OCC(=O)Nc1ccc(Cl)c(Cl)c1)CS2 (stereo not given)	Wee1 degr inh 21 | Wee1 degr conf inactive
O=C(OCC(=O)N1CCCc2ccccc21)c1cnc(Cl)c(Cl)c1	none
COc1ccc(OCC(O)Cn2c(=N)n(CCN3CCCCC3)c3ccccc32)cc1 (stereo not given)	Wee1 degr inh 14 | Wee1 degr conf inactive
